Here are results for 1 molecule from article PMC6558985 (Nature chemical biology, 2019).

The structures appear in SMILES notation.

Series [1] has as its system Hs-spastin-N386C. Description: Steady-state ATPase activity, NADH-coupled assay, Hs-spastin N386C. In kind it is biochemical, human. Particulars: 1 mM MgATP.
For series [2], the target named is T1, Hs-FIGL1 (Homo sapiens, UniProt Q6PIW4).
T1 sequence (Q6PIW4 288-674): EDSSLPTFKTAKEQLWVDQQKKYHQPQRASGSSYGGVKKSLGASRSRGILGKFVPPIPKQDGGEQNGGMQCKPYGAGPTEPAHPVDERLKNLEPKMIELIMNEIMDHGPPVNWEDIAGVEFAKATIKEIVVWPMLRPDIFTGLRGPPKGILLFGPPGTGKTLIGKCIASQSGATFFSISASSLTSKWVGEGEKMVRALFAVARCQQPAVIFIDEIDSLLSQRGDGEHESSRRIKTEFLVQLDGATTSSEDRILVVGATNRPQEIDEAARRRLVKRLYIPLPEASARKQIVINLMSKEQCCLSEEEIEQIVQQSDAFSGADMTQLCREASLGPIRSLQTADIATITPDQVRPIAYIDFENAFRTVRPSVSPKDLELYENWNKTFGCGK
Nature of the series: Steady-state ATPase activity, NADH-coupled assay, Hs-FIGL1. The class given is biochemical. The settings on record: 10 µM, 0.5 mM MgATP, n = 3. In short, it runs like this:
(§1)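 Recombinant AAA protein constructs assayed by steady-state ATPase with NADH-coupled read-out at 0.5 mM MgATP, with test compound at 2 µM or 10 µM. Activity is reported as percent of steady-state ATPase activity, average ± s.d., n = 3.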

Series [3] deals with Mm-VCP (Mus musculus, UniProt Q01853, I206V). Description: Steady-state ATPase activity, NADH-coupled assay, Mm-VCP. In kind it is biochemical. The settings on record: 10 µM, 0.5 mM MgATP, n = 3. A digest of the protocol:
as §1

Series [4] concerns the target Xl-katanin (Xenopus laevis, UniProt Q9PUL2). Nature of the series: Steady-state ATPase activity, NADH-coupled assay, Xl-katanin. Particulars: 10 µM, 0.5 mM MgATP, n = 3. In kind it is biochemical, X. laevis. In short, it runs like this: as §1
The target of series [5] is T2, Hs-PCH2 (Homo sapiens, UniProt Q15645).
T2 sequence (Q15645 1-432): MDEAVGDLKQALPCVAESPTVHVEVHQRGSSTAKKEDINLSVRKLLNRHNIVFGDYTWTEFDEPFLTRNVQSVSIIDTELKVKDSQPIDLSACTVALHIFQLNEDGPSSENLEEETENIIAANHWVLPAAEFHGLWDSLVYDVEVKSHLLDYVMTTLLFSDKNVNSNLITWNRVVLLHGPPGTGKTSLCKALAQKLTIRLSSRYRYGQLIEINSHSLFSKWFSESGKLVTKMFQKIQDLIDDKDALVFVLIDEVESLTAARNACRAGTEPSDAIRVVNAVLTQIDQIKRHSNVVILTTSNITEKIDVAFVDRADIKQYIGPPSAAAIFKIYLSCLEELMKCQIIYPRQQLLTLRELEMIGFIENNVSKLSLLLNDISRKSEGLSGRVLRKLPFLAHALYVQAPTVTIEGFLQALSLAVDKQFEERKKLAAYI
Nature of the series: Steady-state ATPase activity, NADH-coupled assay, Hs-PCH2. In kind it is biochemical. The settings on record: 10 µM, 0.5 mM MgATP, n = 3. In short, it runs like this: as §1

For series [6], the target named is T3, human VPS4B (Homo sapiens, UniProt O75351).
T3 sequence (O75351 1-444): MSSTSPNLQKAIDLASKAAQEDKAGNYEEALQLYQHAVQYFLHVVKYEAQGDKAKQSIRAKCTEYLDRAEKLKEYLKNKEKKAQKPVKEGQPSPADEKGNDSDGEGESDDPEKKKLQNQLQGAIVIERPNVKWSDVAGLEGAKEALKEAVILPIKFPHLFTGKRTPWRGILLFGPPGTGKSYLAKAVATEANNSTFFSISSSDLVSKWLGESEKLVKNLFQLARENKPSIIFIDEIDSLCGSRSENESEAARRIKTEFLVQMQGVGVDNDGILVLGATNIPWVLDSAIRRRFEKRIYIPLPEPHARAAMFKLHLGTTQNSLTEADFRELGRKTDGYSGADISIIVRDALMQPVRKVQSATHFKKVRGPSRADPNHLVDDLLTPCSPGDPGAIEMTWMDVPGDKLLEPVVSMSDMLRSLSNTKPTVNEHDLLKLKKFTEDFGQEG
Nature of the series: Steady-state ATPase activity, NADH-coupled assay, VPS4B. In kind it is biochemical. The settings on record: 1 mM MgATP, n = 3.

In series [7] the test system is HeLa-WT cells. Description: Intercellular bridge analysis. In kind it is cell-based, human. Particulars: 10 µM, 4.5 hours. In short, it runs like this: (§2)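 Fixed HeLa Flp-In T-Rex lines expressing GFP-tagged spastin M87e4, either wildtype or N386C. Cells were exposed to 0.1% DMSO or 10 µM test compound for 4.5 h, then stained for acetylated tubulin to mark intercellular bridges and imaged by immunofluorescence. Read-out is the percent of cells with a bridge: >2500 cells per condition, average ± s.d., n = 3.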

Series [8] deals with HeLa-N386C cells. Description: Intercellular bridge analysis. In kind it is cell-based, human. The settings on record: 10 µM, 4.5 hours, average ± s.d., n = 3. In short, it runs like this: as §2
Series [9] deals with HeLa-WT cells. Nature of the series: CellTiter-Glo cell viability assay. The class given is cell-based, human. The settings on record: 10 µM, 48 h.
Series [10] deals with HeLa-WT cells. Description: Microtubule organization. The class given is cell-based, human. Particulars: 10 µM, 4 hours.
The test system of series [11] is HeLa-N386C cells. Description: Live-cell imaging of GFP-spastin puncta in anaphase, HeLa-N386C. The class given is cell-based, human. The settings on record: 10 µM for 1 hour, 20 min after cleavage furrow ingression.

Mm-VCP, sequence (Q01853 whole entry I206V): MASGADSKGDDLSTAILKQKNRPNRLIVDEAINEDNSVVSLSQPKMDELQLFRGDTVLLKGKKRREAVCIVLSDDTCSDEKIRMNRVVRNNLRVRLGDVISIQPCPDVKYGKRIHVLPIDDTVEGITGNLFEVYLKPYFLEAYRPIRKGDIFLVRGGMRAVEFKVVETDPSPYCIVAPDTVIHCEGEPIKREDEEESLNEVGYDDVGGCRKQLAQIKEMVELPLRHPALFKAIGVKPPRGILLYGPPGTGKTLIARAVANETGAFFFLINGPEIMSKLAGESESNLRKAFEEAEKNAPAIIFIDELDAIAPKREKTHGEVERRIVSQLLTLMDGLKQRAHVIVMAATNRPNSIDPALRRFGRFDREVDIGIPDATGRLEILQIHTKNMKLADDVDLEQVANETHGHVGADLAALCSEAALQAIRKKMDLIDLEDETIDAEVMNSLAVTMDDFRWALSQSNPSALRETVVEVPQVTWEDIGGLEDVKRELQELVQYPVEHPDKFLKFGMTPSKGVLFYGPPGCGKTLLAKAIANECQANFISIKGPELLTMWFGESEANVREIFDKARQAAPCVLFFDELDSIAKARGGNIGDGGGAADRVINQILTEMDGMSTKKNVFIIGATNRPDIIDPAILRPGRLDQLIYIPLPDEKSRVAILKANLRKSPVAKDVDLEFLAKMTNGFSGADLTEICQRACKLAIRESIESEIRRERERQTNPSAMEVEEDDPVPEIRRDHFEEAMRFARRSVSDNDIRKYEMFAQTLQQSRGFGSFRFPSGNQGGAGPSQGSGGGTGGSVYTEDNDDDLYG
Xl-katanin, sequence (Q9PUL2 whole entry): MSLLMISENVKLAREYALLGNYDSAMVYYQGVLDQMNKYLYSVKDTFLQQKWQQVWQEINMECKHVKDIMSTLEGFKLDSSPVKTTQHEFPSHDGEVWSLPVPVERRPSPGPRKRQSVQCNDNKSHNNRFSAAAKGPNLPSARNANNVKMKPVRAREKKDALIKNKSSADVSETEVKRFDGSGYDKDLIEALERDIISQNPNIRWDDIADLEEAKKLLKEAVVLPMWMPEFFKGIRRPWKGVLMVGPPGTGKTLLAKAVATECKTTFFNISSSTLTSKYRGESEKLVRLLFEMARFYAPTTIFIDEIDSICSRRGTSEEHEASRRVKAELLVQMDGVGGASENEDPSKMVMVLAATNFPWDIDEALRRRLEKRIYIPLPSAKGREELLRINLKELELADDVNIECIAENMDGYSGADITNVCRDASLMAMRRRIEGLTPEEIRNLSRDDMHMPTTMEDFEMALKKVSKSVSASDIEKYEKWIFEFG

For the molecule `CC(C)[C@@H]1CN(c2nc(Nc3cc(C(C)(C)C)[nH]n3)c3cc[nH]c3n2)CCN1` [spastazoline, (R)-N-(5-(tert-butyl)-1H-pyrazol-3-yl)-2-(3-isopropylpiperazin-1-yl)-7H-pyrrolo[2,3-d]pyrimidin-4-amine], the “potency on Hs-spastin-N386C relative to wildtype (less potent)” value in series [1] is greater than 100 fold. In series [2], the “inhibition of Hs-FIGL1 ATPase activity” value is “did not appreciably inhibit”. The “inhibition of Mm-VCP ATPase activity” value in [3] is reported as “did not appreciably inhibit”. Further, the “inhibition of Xl-katanin ATPase activity” value in [4] is on record as “did not appreciably inhibit”. Also, the “inhibition of Hs-PCH2 ATPase activity” value in [5] was “did not appreciably inhibit”. In [6], the “inhibition of ATPase activity of recombinant human VPS4” value is on record as “did not inhibit ATPase activity”. In [7], the “increase in number of cells with intercellular bridges compared to DMSO control, HeLa-WT” value is reported as ~ 2 fold. In addition, the “percent of cells with an intercellular bridge, HeLa-WT” value in series [7] (average ± s.d., n = 3) was determined as 25.2 ± 1.4%. Moreover, the “percent of cells with an intercellular bridge, HeLa-N386C” value in series [8] was 13.6 ± 1.4%. In addition, the “viability of HeLa cells” value in series [9] was “did not impact the viability”. Besides, in series [10], the organization of microtubules result was “did not result in overt changes in the organization of microtubules”. The “increase in GFP-spastin dots in HeLa-N386C with respect to wildtype” value in series [11] came out at 1.6 fold. Further, in series [11] (average ± s.e.m.), the “number of GFP-spastin dots, HeLa-N386C” value came to 8 ± 3.
